Source: ChEMBL document CHEMBL1158577, “Role of hydrophobic substituents on the terminal nitrogen of histamine in receptor binding and agonist activity: development of an orally active histamine type 3 receptor agonist and evaluation of its antistress activity in mice” (J Med Chem, 2010)
One block for each compound: values may come before it. Active and inactive are the calls of the source. No cut-off for these calls is given here.

Experiments:
Histamine H3 receptor [1] = molecular target: T1, Histamine H3 receptor (Homo sapiens, UniProt Q9Y5N1); experiment: Agonist activity at human recombinant histamine H3 receptor expressed in CHO cells assessed as [35S]GTPgammaS binding at 10 nM after 1 hr by liquid scintillation counting relative to (R)-alpha-methylhistamine; type: functional, cell-based
T1 sequence (Q9Y5N1 whole entry): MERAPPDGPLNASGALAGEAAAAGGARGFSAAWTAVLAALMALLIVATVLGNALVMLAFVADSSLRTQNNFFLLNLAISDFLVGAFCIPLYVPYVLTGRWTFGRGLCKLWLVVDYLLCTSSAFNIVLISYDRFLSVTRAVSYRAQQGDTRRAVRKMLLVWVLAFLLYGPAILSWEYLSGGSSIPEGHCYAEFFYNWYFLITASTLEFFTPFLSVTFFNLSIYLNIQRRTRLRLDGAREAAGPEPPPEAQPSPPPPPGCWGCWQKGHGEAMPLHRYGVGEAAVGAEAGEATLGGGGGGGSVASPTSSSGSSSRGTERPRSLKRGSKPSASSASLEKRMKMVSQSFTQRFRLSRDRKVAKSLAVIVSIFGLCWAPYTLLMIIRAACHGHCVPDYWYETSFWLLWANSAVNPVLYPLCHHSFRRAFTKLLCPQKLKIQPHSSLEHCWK
Summary of the method: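 CHO cells stably expressing human H3R. Agonist response is given as a percent of the response to the reference H3R agonist. Results are mean ± SEM, n = 3.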

Histamine H3 receptor [2] = molecular target: T1, Histamine H3 receptor; experiment: Displacement of [3H[N-alpha-methylhistamine form human recombinant histamine H3 receptor expressed in CHO cells after 1 hr by liquid scintillation counting; type: cell-based
Summary of the method: (§1)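 Used CHO cells stably expressing the human H3R for both affinity (pKi) and functional agonist measurements. Each value is the mean ± SEM of n = 3.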

Histamine H3 receptor [3] = molecular target: T1, Histamine H3 receptor; experiment: Agonist activity at human recombinant histamine H3 receptor expressed in CHO cells assessed as [35S]GTPgammaS binding after 1 hr by liquid scintillation counting; type: functional, cell-based; summary of the method: as §1
[4] = molecular target: Muscarinic acetylcholine receptor M3 (Homo sapiens, UniProt P20309); experiment: Inhibition of muscarinic M3 receptor
Chain of Muscarinic acetylcholine receptor M3 (P20309 whole entry): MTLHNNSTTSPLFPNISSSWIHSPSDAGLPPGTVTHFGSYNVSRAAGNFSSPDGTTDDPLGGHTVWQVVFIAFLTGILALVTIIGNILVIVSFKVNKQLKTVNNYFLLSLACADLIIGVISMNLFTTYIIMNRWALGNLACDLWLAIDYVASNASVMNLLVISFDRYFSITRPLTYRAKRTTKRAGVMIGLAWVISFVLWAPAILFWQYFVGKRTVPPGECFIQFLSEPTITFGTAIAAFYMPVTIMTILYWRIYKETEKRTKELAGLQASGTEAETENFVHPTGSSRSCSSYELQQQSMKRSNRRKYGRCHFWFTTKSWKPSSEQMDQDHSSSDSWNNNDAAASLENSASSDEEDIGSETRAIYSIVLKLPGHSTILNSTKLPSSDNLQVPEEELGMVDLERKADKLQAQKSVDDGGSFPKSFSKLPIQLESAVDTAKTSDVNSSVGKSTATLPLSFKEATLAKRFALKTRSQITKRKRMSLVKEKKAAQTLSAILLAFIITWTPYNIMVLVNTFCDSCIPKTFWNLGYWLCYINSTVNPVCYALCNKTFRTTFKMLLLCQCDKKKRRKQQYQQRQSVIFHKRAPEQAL

Cytochrome P450 2D6 = Cytochrome P450 2D6 (Homo sapiens, UniProt P10635); experiment: Inhibition of human CYP2D6 expressed in insect cell microsome after 30 mins by fluorescence assay; type: ADME, microsomes
[5] = molecular target: Beta-1 adrenergic receptor (Homo sapiens, UniProt P08588); experiment: Inhibition of beta-1 adrenergic receptor
[6] = Total clearance in Wistar rat at 2 mg/kg, iv after 6 hrs by LC-MS/MS analysis; type: ADME, organism-based; set-up: dose 2 mg/kg, route intravenous; settings: in vivo
Summary of the method: (§2)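 Rats received 2 mg/kg iv, with n = 2. Total clearance (L/h/kg), steady-state volume of distribution (L/kg) and half-life (h) were derived.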

D(2) dopamine receptor = D(2) dopamine receptor (Homo sapiens, UniProt P14416); experiment: Inhibition of dopamine D2 receptor
Chain of D(2) dopamine receptor (P14416 whole entry): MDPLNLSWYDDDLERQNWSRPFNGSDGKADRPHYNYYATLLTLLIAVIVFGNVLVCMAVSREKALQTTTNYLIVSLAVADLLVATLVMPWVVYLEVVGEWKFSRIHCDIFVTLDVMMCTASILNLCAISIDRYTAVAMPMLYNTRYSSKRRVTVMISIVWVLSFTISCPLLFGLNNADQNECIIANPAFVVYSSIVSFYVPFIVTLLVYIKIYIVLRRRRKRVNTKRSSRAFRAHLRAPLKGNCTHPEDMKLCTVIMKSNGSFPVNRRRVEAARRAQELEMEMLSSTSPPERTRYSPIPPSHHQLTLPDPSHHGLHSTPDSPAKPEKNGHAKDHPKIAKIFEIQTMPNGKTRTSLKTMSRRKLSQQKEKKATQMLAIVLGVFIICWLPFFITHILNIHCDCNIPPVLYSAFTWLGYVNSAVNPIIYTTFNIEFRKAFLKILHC

[7] = molecular target: T2, Muscarinic acetylcholine receptor M1 (Homo sapiens, UniProt P11229); experiment: Inhibition of muscarinic M1 receptor
T2 sequence (P11229 whole entry): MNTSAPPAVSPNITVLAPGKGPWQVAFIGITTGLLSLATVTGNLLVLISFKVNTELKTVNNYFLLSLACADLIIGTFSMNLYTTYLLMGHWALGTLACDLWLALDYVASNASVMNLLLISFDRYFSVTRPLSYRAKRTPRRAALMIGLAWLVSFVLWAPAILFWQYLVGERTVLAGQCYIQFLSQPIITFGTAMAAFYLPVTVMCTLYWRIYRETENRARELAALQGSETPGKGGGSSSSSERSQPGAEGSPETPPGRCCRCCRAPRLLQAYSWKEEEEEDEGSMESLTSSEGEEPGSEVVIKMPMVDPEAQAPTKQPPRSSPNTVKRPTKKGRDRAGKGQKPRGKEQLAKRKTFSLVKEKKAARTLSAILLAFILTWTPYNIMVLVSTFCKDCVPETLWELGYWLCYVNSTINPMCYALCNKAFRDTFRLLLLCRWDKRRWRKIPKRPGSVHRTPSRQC

Mus musculus [8] = experiment: Antistress activity against isolation-induced aggressive behavior in ICR mouse assessed as duration of attacks to intruder mouse at 30 mg/kg, po measured for 10 mins by resident-intruder test (RVb = 54.5 +/- 6.7 sec); type: functional
Mus musculus [9] = experiment: In-vivo agonist activity at histamine H3 receptor in ddY mouse assessed as N-tele-methylhistamine level per gram of brain at 30 mg/kg, po by gas chromatography (RVb = 315 +/- 20 ng); type: functional, organism-based; set-up: dose 30 mg/kg
Histamine H2 receptor = Histamine H2 receptor (Homo sapiens, UniProt P25021); experiment: Inhibition of histamine H2 receptor
Chain of Histamine H2 receptor (P25021 whole entry): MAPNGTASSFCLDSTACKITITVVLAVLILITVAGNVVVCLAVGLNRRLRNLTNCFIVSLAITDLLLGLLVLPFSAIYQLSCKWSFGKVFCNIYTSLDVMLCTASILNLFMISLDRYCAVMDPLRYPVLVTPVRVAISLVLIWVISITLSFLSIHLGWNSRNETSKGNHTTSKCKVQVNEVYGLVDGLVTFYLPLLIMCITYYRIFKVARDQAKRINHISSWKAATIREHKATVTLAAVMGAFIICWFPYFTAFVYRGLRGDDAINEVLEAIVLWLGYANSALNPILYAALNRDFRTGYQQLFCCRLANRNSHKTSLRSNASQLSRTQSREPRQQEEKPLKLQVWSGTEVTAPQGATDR

Mus musculus [10] = experiment: Antistress activity against isolation-induced aggressive behavior in ICR mouse assessed as duration of attacks to intruder mouse at 3 mg/kg, po measured for 10 mins by resident-intruder test (RVb = 54.5 +/- 6.7 sec); type: functional
D(3) dopamine receptor = D(3) dopamine receptor (Homo sapiens, UniProt P35462); experiment: Inhibition of dopamine D3 receptor
Chain of D(3) dopamine receptor (P35462 whole entry): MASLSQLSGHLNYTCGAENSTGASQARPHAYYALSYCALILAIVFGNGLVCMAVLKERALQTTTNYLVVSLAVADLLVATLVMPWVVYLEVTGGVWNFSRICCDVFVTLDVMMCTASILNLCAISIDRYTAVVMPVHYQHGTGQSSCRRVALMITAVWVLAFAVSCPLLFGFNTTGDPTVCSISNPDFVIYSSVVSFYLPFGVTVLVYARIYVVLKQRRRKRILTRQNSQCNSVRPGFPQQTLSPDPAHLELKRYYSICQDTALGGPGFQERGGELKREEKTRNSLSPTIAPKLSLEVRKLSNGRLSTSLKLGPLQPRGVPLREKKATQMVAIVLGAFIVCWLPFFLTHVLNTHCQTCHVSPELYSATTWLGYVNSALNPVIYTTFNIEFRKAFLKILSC

Histamine H1 receptor = Histamine H1 receptor (Homo sapiens, UniProt P35367); experiment: Inhibition of histamine H1 receptor
Chain of Histamine H1 receptor (P35367 whole entry): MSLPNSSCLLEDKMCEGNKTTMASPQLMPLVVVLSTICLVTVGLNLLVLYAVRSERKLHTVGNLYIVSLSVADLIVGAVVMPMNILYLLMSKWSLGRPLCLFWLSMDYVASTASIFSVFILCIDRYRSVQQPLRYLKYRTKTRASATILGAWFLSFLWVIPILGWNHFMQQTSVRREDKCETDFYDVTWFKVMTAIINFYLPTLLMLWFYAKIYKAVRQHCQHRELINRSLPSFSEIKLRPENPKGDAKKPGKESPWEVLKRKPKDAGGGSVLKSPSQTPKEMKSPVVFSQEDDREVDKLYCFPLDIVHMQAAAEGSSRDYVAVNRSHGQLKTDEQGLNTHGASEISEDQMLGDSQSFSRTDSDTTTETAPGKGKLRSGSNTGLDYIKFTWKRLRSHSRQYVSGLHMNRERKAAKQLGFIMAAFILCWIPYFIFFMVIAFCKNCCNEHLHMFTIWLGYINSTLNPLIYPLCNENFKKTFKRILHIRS

[11] = molecular target: T3, 5-hydroxytryptamine receptor 3A (Homo sapiens, UniProt P46098); experiment: Inhibition of 5HT3 receptor
T3 sequence (P46098 whole entry): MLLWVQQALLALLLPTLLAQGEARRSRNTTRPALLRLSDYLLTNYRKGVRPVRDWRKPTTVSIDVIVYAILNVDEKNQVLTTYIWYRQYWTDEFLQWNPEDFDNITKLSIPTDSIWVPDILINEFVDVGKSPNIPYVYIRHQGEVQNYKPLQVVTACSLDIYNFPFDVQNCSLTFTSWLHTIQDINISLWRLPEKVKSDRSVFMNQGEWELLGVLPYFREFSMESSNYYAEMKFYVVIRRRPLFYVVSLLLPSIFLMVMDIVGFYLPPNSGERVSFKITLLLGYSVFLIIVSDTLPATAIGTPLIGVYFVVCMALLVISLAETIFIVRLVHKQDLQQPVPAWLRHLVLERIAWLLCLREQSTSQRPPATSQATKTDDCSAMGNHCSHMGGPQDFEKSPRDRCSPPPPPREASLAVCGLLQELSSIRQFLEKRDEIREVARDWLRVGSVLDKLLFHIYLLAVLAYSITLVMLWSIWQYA

[12] = molecular target: Beta-2 adrenergic receptor (Homo sapiens, UniProt P07550); experiment: Inhibition of beta2 adrenergic receptor
Chain of Beta-2 adrenergic receptor (P07550 whole entry): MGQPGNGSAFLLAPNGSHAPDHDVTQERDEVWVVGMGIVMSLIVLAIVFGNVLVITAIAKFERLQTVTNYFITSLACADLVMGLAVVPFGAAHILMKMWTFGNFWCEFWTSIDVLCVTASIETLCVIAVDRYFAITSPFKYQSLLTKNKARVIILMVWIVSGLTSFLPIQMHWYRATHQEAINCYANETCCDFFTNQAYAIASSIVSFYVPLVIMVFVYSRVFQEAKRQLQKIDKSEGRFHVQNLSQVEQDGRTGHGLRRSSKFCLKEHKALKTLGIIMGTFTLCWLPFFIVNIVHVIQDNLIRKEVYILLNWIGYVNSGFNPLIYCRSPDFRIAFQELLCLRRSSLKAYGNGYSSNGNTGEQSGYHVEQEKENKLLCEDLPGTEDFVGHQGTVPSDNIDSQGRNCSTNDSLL

Cytochrome P450 3A4 = Cytochrome P450 3A4 (Homo sapiens, UniProt P08684); experiment: Inhibition of human CYP3A4 expressed in insect cell microsome after 30 mins by fluorescence assay; type: ADME, microsomes
Chain of Cytochrome P450 3A4 (P08684 whole entry): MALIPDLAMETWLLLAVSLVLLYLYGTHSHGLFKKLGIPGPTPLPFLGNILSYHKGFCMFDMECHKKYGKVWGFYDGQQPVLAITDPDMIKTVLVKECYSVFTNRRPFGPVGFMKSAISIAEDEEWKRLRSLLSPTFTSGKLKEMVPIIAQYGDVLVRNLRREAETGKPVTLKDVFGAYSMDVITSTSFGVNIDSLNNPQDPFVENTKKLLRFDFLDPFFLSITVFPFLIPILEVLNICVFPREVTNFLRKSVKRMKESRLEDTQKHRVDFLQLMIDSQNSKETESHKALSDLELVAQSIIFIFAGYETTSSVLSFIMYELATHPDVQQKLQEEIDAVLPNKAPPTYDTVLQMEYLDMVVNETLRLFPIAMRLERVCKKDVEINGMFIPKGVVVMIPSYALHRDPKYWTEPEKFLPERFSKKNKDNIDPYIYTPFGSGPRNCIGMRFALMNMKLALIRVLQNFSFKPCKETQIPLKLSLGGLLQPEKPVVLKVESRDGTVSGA

[13] = Ratio of drug level in brain to plasma in Wistar rat at 5 mg/kg, po after 1 hr; type: ADME, organism-based; set-up: dose 5 mg/kg, route oral; settings: brain and plasma, read-out: BPR
Summary of the method: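 Brain/plasma concentration ratio was determined in rats 1 h after administration, with n = 2.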

Histamine H4 receptor = Histamine H4 receptor (Homo sapiens, UniProt Q9H3N8); experiment: Inhibition of human recombinant histamine H4 receptor expressed in CHO cells; type: cell-based
Cytochrome P450 2C19 = Cytochrome P450 2C19 (Homo sapiens, UniProt P33261); experiment: Inhibition of human CYP2C19 expressed in insect cell microsome after 30 mins by fluorescence assay; type: ADME, microsomes
[14] = Oral bioavailability in Wistar rat at 5 mg/kg after 24 hrs by LC-MS/MS analysis; type: ADME, organism-based; settings: in vivo
Summary of the method: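 In rat, an oral dose of 5 mg/kg (n = 2) was used to determine AUC0-inf and bioavailability (%).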

[15] = Inhibition of alpha1 adrenergic receptor
Cytochrome P450 1A2 = molecular target: T4, Cytochrome P450 1A2 (Homo sapiens, UniProt P05177); experiment: Inhibition of human CYP1A2 expressed in insect cell microsome after 15 mins by fluorescence assay; type: ADME, microsomes
T4 sequence (P05177 whole entry): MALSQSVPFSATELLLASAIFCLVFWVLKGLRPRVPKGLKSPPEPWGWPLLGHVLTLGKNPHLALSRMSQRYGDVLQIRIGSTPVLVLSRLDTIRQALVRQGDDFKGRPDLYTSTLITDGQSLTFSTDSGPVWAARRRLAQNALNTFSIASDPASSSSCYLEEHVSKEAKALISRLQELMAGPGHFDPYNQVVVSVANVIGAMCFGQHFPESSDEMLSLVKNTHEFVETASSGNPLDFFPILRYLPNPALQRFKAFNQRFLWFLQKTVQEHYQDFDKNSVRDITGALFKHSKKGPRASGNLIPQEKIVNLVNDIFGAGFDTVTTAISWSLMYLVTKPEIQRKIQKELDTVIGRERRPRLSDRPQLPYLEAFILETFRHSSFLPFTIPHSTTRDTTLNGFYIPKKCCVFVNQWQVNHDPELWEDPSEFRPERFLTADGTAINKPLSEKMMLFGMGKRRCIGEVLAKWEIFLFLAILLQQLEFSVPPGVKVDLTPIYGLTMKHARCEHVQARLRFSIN

[16] = Half life in Wistar rat at 2 mg/kg, iv after 6 hrs by LC-MS/MS analysis; type: ADME, organism-based; set-up: dose 2 mg/kg, route intravenous; settings: in vivo; summary of the method: as §2
[17] = molecular target: 5-hydroxytryptamine receptor 2A (Homo sapiens, UniProt P28223); experiment: Inhibition of 5HT2A receptor
Chain of 5-hydroxytryptamine receptor 2A (P28223 whole entry): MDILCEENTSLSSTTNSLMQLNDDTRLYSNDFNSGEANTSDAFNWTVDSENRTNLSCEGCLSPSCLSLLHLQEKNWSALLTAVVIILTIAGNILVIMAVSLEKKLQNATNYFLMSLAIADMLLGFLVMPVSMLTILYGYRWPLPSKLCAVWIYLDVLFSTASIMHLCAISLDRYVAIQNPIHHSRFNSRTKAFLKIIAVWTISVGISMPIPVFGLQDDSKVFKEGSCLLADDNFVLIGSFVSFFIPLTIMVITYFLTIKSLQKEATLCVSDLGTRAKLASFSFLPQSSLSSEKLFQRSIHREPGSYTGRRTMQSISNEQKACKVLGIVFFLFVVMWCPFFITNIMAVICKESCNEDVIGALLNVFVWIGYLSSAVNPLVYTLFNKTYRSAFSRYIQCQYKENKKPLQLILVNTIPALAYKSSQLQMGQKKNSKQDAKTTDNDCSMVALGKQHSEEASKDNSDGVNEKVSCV

Mus musculus [18] = experiment: In-vivo agonist activity at histamine H3 receptor in ddY mouse assessed as N-tele-methylhistamine level per gram of brain at 5 mg/kg, po by gas chromatography (RVb = 315 +/- 20 ng); type: functional, organism-based; set-up: dose 5 mg/kg
D(1A) dopamine receptor = D(1A) dopamine receptor (Homo sapiens, UniProt P21728); experiment: Inhibition of dopamine D1 receptor
Chain of D(1A) dopamine receptor (P21728 whole entry): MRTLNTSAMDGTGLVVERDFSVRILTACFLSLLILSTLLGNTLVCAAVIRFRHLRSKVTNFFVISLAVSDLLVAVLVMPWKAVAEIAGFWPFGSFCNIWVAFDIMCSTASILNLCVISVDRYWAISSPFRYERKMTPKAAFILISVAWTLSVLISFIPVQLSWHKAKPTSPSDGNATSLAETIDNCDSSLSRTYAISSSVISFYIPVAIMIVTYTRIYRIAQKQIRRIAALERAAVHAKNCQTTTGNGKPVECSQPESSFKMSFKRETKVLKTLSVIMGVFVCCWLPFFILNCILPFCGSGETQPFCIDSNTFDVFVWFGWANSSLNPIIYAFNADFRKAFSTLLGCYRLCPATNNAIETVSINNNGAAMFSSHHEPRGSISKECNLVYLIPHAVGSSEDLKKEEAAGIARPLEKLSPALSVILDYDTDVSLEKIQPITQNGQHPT

Mus musculus [19] = experiment: In-vivo agonist activity at histamine H3 receptor in ddY mouse assessed as N-tele-methylhistamine level per gram of brain at 1 mg/kg, po by gas chromatography (RVb = 315 +/- 20 ng); type: functional, organism-based; set-up: dose 1 mg/kg
[20] = molecular target: T5, 5-hydroxytryptamine receptor 1A (Homo sapiens, UniProt P08908); experiment: Inhibition of 5HT1A receptor
T5 sequence (P08908 whole entry): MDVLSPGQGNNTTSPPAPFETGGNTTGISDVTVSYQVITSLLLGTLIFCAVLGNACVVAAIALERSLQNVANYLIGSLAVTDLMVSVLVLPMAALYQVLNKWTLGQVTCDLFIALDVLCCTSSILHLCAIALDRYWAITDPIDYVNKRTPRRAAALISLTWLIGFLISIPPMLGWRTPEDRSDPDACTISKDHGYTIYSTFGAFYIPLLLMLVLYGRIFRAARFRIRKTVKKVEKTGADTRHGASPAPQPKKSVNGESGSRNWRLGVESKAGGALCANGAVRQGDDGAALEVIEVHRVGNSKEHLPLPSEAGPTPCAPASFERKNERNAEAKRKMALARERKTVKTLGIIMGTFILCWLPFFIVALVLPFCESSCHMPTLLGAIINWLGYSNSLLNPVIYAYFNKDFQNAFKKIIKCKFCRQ

[21] = Metabolic stability in rat liver S9 fraction assessed as […] after 60 mins by HPLC analysis; type: ADME, subcellular; settings: s9, 1 h
Summary of the method: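 Rat S9 metabolic activity was expressed as pmol/min/mg protein, reported as mean ± SEM with n = 3.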

[22] = Volume of distribution at steady state in Wistar rat at 2 mg/kg, iv after 6 hrs by LC-MS/MS analysis; type: ADME, organism-based; set-up: dose 2 mg/kg, route intravenous; settings: in vivo, read-out: Vdss; summary of the method: as §2
Mus musculus [23] = experiment: Antistress activity against isolation-induced aggressive behavior in ICR mouse assessed as duration of attacks to intruder mouse at 7.5 mg/kg, po measured for 10 mins by resident-intruder test (RVb = 54.5 +/- 6.7 sec); type: functional

Compound: NCCc1c[nH]cn1 [HISTAMINE]
- Activity (Histamine H3 receptor [1]): 110%

Compound: Cc1ccc(NCCc2cnc[nH]2)cc1C
- Ki (Histamine H3 receptor [2]): 0.0099 µM
- EC50 (Histamine H3 receptor [3]; read-out: EC50): 0.025 µM

Compound: N=C(N)SCCc1cnc[nH]1 [IMETIT]
- Ki (Histamine H3 receptor [2]): 0.00057 µM
- EC50 (Histamine H3 receptor [3]; read-out: EC50): 0.0024 µM

Compound: COCCCC/C(=N\OCCN)c1ccc(C(F)(F)F)cc1 [FLUVOXAMINE]
- Time (Mus musculus [8]): 19.9 s
- Time (Mus musculus [23]): 30.7 s

Compound: c1ncc(CCNc2ccc(C3CCCCC3)cc2)[nH]1
- Ki (Histamine H3 receptor [2]): 0.0041 µM

Second part, led by results:

- Activity (Histamine H3 receptor [1]): 49%
Compound: Cc1ccc(NCCc2c[nH]cn2)cc1

- Activity (Histamine H3 receptor [1]): 70%
Compound: CC(C)(C)c1ccc(NCCc2c[nH]cn2)cc1

- Activity (Histamine H3 receptor [1]): inactive
- EC50 (Histamine H3 receptor [3]; cho): Not Active
Compound: c1nc(CCNc2ccc(C3CCCCC3)cc2)c[nH]1

- Ki [4]: > 1 µM
- IC50 (Cytochrome P450 2D6): 0.68 µM
- Ki [5]: > 1 µM
- clearance [6]: 2.8 L/h/kg
- Ki (D(2) dopamine receptor): > 1 µM
- Ki [7]: > 1 µM
- Ki (Histamine H2 receptor): > 1 µM
- Ki (D(3) dopamine receptor): > 1 µM
- Ki (Histamine H1 receptor): > 1 µM
- Ki [11]: > 1 µM
- Ki [12]: > 1 µM
- IC50 (Cytochrome P450 3A4): 0.47 µM
- Ki (Histamine H3 receptor [2]): 0.00017 µM
- Kp at 1 h [13]: 6
- Ki (Histamine H4 receptor): 0.0011 µM
- IC50 (Cytochrome P450 2C19): 0.0085 µM
- bioavailability [14]: 53.5%
- Activity (Histamine H3 receptor [1]): 77%
- Ki [15]: > 1 µM
- IC50 (Cytochrome P450 1A2): 0.68 µM
- half-life [16]: 1 h
- Ki [17]: > 1 µM
- Ki (D(1A) dopamine receptor): > 1 µM
- Ki [20]: > 1 µM
- Stability [21]: 13 pmol/min
- Vd [22]: 3.4 L/kg
- EC50 (Histamine H3 receptor [3]; read-out: EC50): 0.00075 µM
Compound: CC(C)(C)c1ccc(SCCc2c[nH]cn2)cc1
- Time (Mus musculus [8]): 16.3 s
- Nτ-methylhistamine level (Mus musculus [9]): 96 ng/g
- Time (Mus musculus [10]): 42.9 s
- Nτ-methylhistamine level (Mus musculus [18]): 92 ng/g
- Nτ-methylhistamine level (Mus musculus [19]): 298 ng/g
